Source: ChEMBL document CHEMBL3751842, “Novel triazolothiadiazines act as potent anticancer agents in liver cancer cells through Akt and ASK-1 proteins” (Bioorg Med Chem, 2016)
The source made the active and inactive calls. No cut-off for these calls is given here.

What was measured:
[1] = Cytotoxicity against human HuH7 cells assessed as growth inhibition after 72 hrs by sulforhodamine B assay; format: functional, cell-based, Huh-7; details: Homo sapiens, Huh-7, 72 h; read-out: IC50
Outline: (§1)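 Cells were grown at 37°C, 5% CO2 in DMEM with 10% FBS. They were seeded at 1000–3000 cells/well, grown 24 h, then exposed to compound at 2.5–40 µM for 72 h. Cells were fixed in 10% TCA for 1 h at 4°C, stained with 0.4% SRB in 1% acetic acid for 10 min, and the dye solubilized in 10 mM Tris. Absorbance was read at 515 nm; runs were in triplicate; IC50 was calculated, with fits of R2 0.8–1 accepted.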

MCF7 = assay: Cytotoxicity against human MCF7 cells assessed as growth inhibition after 72 hrs by sulforhodamine B assay; format: functional, cell-based; outline: as §1
[2] = Cytotoxicity against human HCT116 cells assessed as growth inhibition after 72 hrs by sulforhodamine B assay; format: functional, cell-based, HCT-116; outline: as §1
[3] = Cytotoxicity against human Mahlavu cells assessed as growth inhibition after 72 hrs by sulforhodamine B assay; format: functional, cell-based; outline: as §1
[4] = Cytotoxicity against human FOCUS cells assessed as growth inhibition after 72 hrs by sulforhodamine B assay; format: functional, cell-based; outline: as §1
[5] = Cytotoxicity against human SNU475 cells assessed as growth inhibition after 72 hrs by sulforhodamine B assay; format: functional, cell-based, SNU-475; outline: as §1
HepG2 = assay: Cytotoxicity against human HepG2 cells assessed as growth inhibition after 72 hrs by sulforhodamine B assay; format: functional, cell-based; outline: as §1
[6] = Cytotoxicity against human Hep3B cells assessed as growth inhibition after 72 hrs by sulforhodamine B assay; format: functional, cell-based, Hep 3B2; outline: as §1
Huh-7 [7] = assay: Induction of apoptosis in human HuH7 cells assessed as nuclear condensation at 10 uM after 48 hrs by Hoechst 33258 staining-based immunofluorescence microscopy; format: functional, cell-based
Outline: (§2)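 Cells on coverslips were incubated overnight, then treated with 10 µM compound or DMSO for 48 h. They were washed in ice-cold PBS, fixed in cold methanol for 10 min, and stained with 1 µg/mL Hoechst 33258 for 5 min in the dark. Nuclei were examined by fluorescence microscopy with a 40x objective.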

Huh-7 [8] = assay: Induction of apoptosis in human HuH7 cells assessed as horseshoe nuclear structure at 10 uM after 48 hrs by Hoechst 33258 staining-based immunofluorescence microscopy; format: functional, cell-based; outline: as §2
Huh-7 [9] = assay: Cytotoxicity against human HuH7 cells assessed as cell impedance at IC25 to IC100 measured every 30 mins for 72 hrs by RT-CES assay; format: functional, cell-based; details: TDE = time-dependent effect
Outline: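 Huh7 cells were seeded at 1000–5000 cells/well on electrode plates. […] Impedance was read as cell index every 10 min for the first 24 h, then every 30 min, over 72 h. Data were normalized to DMSO; inhibition (%) = [1 − (CI treated/CI DMSO)] × 100. Each experiment was run at least three times.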

[10] = Homo sapiens, MCF7, 72 h, read-out: IC50
[11] = Homo sapiens, HCT-116, 72 h, read-out: IC50
[12] = Homo sapiens, Mahlavu, 72 h, read-out: IC50
[13] = Homo sapiens, FOCUS, 72 h, read-out: IC50
[14] = Homo sapiens, SNU-475, 72 h, read-out: IC50
[15] = Homo sapiens, HepG2, 72 h, read-out: IC50
[16] = Homo sapiens, Hep3B, 72 h, read-out: IC50

SMILES | IC50 [1] [µM] | IC50 (MCF7; [10]) [µM] | IC50 [2, 11] [µM] | IC50 [3, 12] [µM] | IC50 [5, 14] [µM] | IC50 [6, 16] [µM] | other results
COc1ccc2cc(C(C)c3nnc4n3N=C(c3ccc(Br)cc3)CS4)ccc2c1 (stereo not given) | 9.3 | 11.5 | 11.7 |  |  |  | 
CC(C)Cc1ccc(C(C)C(=O)O)cc1 (stereo not given) [IBUPROFEN] | 37.2 |  |  |  |  |  | IC50 (MCF7; mcf7): Not Active; IC50 ([2]; hct-116): Not Active; IC50 ([3]; mahlavu): Not Active; IC50 ([4]; focus): Not Active; IC50 ([5]; snu-475): Not Active; IC50 (HepG2; hepg2): Not Active; IC50 ([6]; hep 3b2): Not Active
CC(c1ccc(-c2ccccc2)c(F)c1)c1nnc2n1N=C(c1ccc(F)cc1)CS2 (stereo not given) | 4.9 | 8.1 | 10.5 | 7.4 | 6.6 | 2.6 | Activity (Huh-7 [7]): Active; Activity (Huh-7 [8]): Active; Activity (Huh-7 [9]): tde; IC50 [4, 13]: 3.5 µM; IC50 (HepG2; [15]): 5.1 µM
COc1ccc2cc(C(C)c3nnc4n3N=C(c3ccc([N+](=O)[O-])cc3)CS4)ccc2c1 (stereo not given) | 14.7 | 18.8 | 15.1 |  |  |  | 
CC(c1ccc(-c2ccccc2)c(F)c1)c1nnc2n1N=C(c1ccc(OC(F)(F)F)cc1)CS2 (stereo not given) | 8.4 | 4.8 | 5.4 |  |  |  | 
COc1ccc2cc(C(C)c3nnc4n3N=C(c3ccc(C)cc3)CS4)ccc2c1 (stereo not given) | 8.2 | 11 | 10.2 |  |  |  | 
CC(c1ccc(-c2ccccc2)c(F)c1)c1nnc2n1N=C(c1ccc([N+](=O)[O-])cc1)CS2 (stereo not given) | 4.3 | 7.8 | 7.1 | 9.4 | 7.1 | 2.9 | Activity (Huh-7 [7]): inactive; Activity (Huh-7 [8]): inactive; Activity (Huh-7 [9]): tde; IC50 [4, 13]: 3.5 µM; IC50 (HepG2; [15]): 4.3 µM
CC(c1ccc(-c2ccccc2)c(F)c1)c1nnc2n1N=C(c1ccc(C(F)(F)F)cc1)CS2 (stereo not given) | 9.4 | 4.3 | 6.1 |  |  |  | 
COc1ccc2cc(C(C)c3nnc4n3N=C(c3ccc(OC(F)(F)F)cc3)CS4)ccc2c1 (stereo not given) | 16 | 8.8 | 11.7 |  |  |  | 
CC(C)Cc1ccc(C(C)c2nnc3n2N=C(c2ccc(OC(F)(F)F)cc2)CS3)cc1 (stereo not given) | 3.6 | 1.1 | 3 | 9.1 | 6.8 | 6.4 | Activity (Huh-7 [7]): Active; Activity (Huh-7 [8]): Active; Activity (Huh-7 [9]): tde; IC50 [4, 13]: 8.8 µM; IC50 (HepG2; [15]): 9.7 µM
COc1ccc2cc(C(C)c3nnc4n3N=C(c3ccc(F)cc3)CS4)ccc2c1 (stereo not given) | 7 | 15.8 | 13.1 |  |  |  | 
COc1ccc(C2=Nn3c(nnc3C(C)c3ccc4cc(OC)ccc4c3)SC2)cc1 (stereo not given) | 8.5 | 6.6 | 6.5 |  |  |  | 
CC(c1ccc(-c2ccccc2)c(F)c1)c1nnc2n1N=C(c1ccc(Br)cc1)CS2 (stereo not given) | 5 | 7.4 | 7.1 | 6.2 | 7 | 1.5 | Activity (Huh-7 [7]): inactive; Activity (Huh-7 [8]): inactive; Activity (Huh-7 [9]): tde; IC50 [4, 13]: 8.5 µM; IC50 (HepG2; [15]): 3.7 µM
COc1ccc2cc(C(C)c3nnc4n3N=C(c3ccc(C(F)(F)F)cc3)CS4)ccc2c1 (stereo not given) | 14.8 | 6.9 | 10.8 |  |  |  | 
CC(C)Cc1ccc(C(C)c2n[nH]c(=S)n2N)cc1 (stereo not given) | 23 | 16.1 | 27.4 | 16.2 | 11.7 | 13.1 | IC50 ([4]; focus): Not Active; IC50 (HepG2; hepg2): Not Active
Cc1ccc(C2=Nn3c(nnc3C(C)c3ccc(-c4ccccc4)c(F)c3)SC2)cc1 (stereo not given) | 7.2 | 5 | 4.8 |  |  |  | 
